The source made the active and inactive calls. No cut-off for these calls is given here.

The test system of assay [1] is Triticum aestivum. The experiment in a line: Inhibition of stem growth of Triticum aestivum at 100 mg/L. Type of assay: functional. The essentials:
(§1)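 Seeds of each species were grown in Petri dishes with 10 seeds per dish, at 28 °C, 70–80% RH, 16:8 h light:dark photoperiod and 3000 lx light for 5 days. Root and stem lengths were measured for the 10 seeds and averaged. Each test and its controls were run in three replicates, and the data were given probit analysis.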

Assay [2] relates to Triticum aestivum. The experiment in a line: Inhibition of root growth of Triticum aestivum at 100 mg/L. Type of assay: functional. The essentials: as §1
The test system of assay [3] is Echinochloa crus-galli. The experiment in a line: Inhibition of stem growth of Echinochloa crus-galli at 100 mg/L. It is filed as functional. The essentials: as §1
The test system of assay [4] is Echinochloa crus-galli. The experiment in a line: Inhibition of root growth of Echinochloa crus-galli at 100 mg/L. Type of assay: functional. The essentials: as §1
Assay [5] has as its system Sorghum bicolor. The assay can be described thus: Inhibition of stem growth of Sorghum bicolor at 100 mg/L. Type of assay: functional. An outline of the steps:
as §1

The subject of assay [6] is Sorghum bicolor. The experiment in a line: Inhibition of root growth of Sorghum bicolor at 100 mg/L. It is filed as functional. An outline of the steps:
as §1

Assay [7] has as its system Brassica rapa subsp. oleifera. The experiment in a line: Inhibition of stem growth of Brassica campestris at 100 mg/L. Type of assay: functional. The essentials: as §1
Assay [8] has as its system Brassica rapa subsp. oleifera. The experiment in a line: Inhibition of root growth of Brassica campestris at 100 mg/L. It is filed as functional. An outline of the steps: as §1
For assay [9], the system named is Radish. The experiment in a line: Inhibition of stem growth of Raphanus sativus at 100 mg/L. It is filed as functional. An outline of the steps: as §1
Assay [10] concerns Radish. The experiment in a line: Inhibition of root growth of Raphanus sativus at 100 mg/L. It is filed as functional. The essentials: as §1
Assay [11] concerns Cucumis sativus. The assay can be described thus: Inhibition of stem growth of Cucumis sativus at 100 mg/L. It is filed as functional. An outline of the steps:
as §1

Assay [12] concerns Cucumis sativus. The assay can be described thus: Inhibition of root growth of Cucumis sativus at 100 mg/L. Type of assay: functional. The essentials: as §1
Assay [13] concerns Aphis. The assay can be described thus: Insecticidal activity against Aphis medicagini at 250 mg/L. Type of assay: functional. An outline of the steps: (§2)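 Groups of 10 of each species were placed in glass Petri dishes and sprayed with test solution using a Potter sprayer. After air-drying, they were held under normal rearing conditions. Mortality at 72 h was taken from the number and size of live larvae relative to untreated controls.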

Assay [14] relates to Triticum aestivum. The experiment in a line: Herbicidal activity against Triticum aestivum at 450 g ai/ha in greenhouse in vivo test. It is filed as functional, organism-based.
Assay [15] relates to Echinochloa crus-galli. The experiment in a line: Herbicidal activity against Echinochloa crus-galli at 450 g ai/ha in greenhouse in vivo test. It is filed as functional, organism-based.
For assay [16], the system named is Sorghum bicolor. The assay can be described thus: Herbicidal activity against Sorghum bicolor at 450 g ai/ha in greenhouse in vivo test. Type of assay: functional, organism-based.
The test system of assay [17] is Brassica rapa subsp. oleifera. The assay can be described thus: Herbicidal activity against Brassica campestris at 450 g ai/ha in greenhouse in vivo test. Type of assay: functional, organism-based.
In assay [18] the test system is Radish. The assay can be described thus: Herbicidal activity against Raphanus sativus at 450 g ai/ha in greenhouse in vivo test. It is filed as functional, organism-based.
The subject of assay [19] is Cucumis sativus. The assay can be described thus: Herbicidal activity against Cucumis sativus at 450 g ai/ha in greenhouse in vivo test. Type of assay: functional, organism-based.
Assay [20] has as its system Tetranychus cinnabarinus. The experiment in a line: Insecticidal activity against Tetranychus cinnabarinus at 250 mg/L. It is filed as functional. An outline of the steps:
as §2

As to `CCCCSc1nnc(Cn2nnn(-c3ccc(Cl)cc3)c2=O)s1`, the inhibition at 100 µg/mL in [1] was 40%; in [2], 40%; in assay [3], 30%; in [4] it was 70%; in assay [5], 40%; in assay [6], 50%. The inhibition at 100 µg/mL turned out to be 40% in assay [7]; 50% in assay [8]; 0% in assay [9]; 30% in [10]; 0% in assay [11]; 0% in assay [12]. Besides, the figures for the Activity in assay [13] and in assay [20] were 0% and 5.7%, respectively. Also, the result in [14], in assay [15], in assay [16], in assay [17], in assay [18] and in assay [19] was inactive.
Regarding `O=c1n(Cc2cccc(F)c2)nnn1-c1ccc(Cl)cc1`, the inhibition at 100 µg/mL in assay [1] was 40%; in [2] it was 40%; in assay [3], 0%; in assay [4], 70%; in [5], 0%; in [6], 0%. The inhibition at 100 µg/mL is 0% in assay [7]; 0% in assay [8]; 0% in assay [9]; 0% in [10]; 30% in assay [11]; 50% in assay [12]. Further, the Activity worked out at 0% in assay [13] and 5.7% in assay [20]. The outcome in assay [14], in assay [15], in assay [16], in assay [17], in assay [18] and in [19] was inactive.
In the case of `CCOC(=O)Cn1nnn(-c2ccc(Cl)cc2)c1=O`, the inhibition at 100 µg/mL in assay [1] stood at 30%; in [2], 30%; in assay [3] it was 0%; in assay [4], 0%; in assay [5], 20%; in [6], 20%. Moreover, the inhibition at 100 µg/mL in assay [7] was 70%; in [8], 85%; in [9] it was 40%; in assay [10], 80%; in [11], 0%; in assay [12] it was 0%. Besides, the Activity in [13] amounted to 8.3%; in assay [20], 0%. The result in assay [14], in assay [15], in [16], in [17], in assay [18] and in assay [19] was inactive.
Turning to `CCCCCCCCSc1nnc(Cn2nnn(-c3ccc(Cl)cc3)c2=O)s1`, the inhibition at 100 µg/mL in [1] was 0%; in assay [2], 30%; in assay [3], 0%; in [4] it was 40%; in [5], 0%; in [6], 50%. Besides, the inhibition at 100 µg/mL was found to be 0% in assay [7]; 40% in [8]; 0% in [9]; 40% in assay [10]; 0% in [11]; 30% in assay [12]. In addition, the values for the Activity in [13] and in [20] were 0% and 2.9%, respectively. The result in [14], in assay [15], in assay [16], in assay [17], in [18] and in assay [19] was inactive.

Source of the values: ChEMBL document CHEMBL1142895, “Discovery of a new insecticide lead by optimizing a target-diverse scaffold: tetrazolinone derivatives” (2007).
